Calls of active or inactive are those of the source. The calls are words filed in the database; no cut-off is given here.
Key:
KB 3-1 = assay: Antiproliferative activity against human KB-3-1 cell line by MTT assay; format: functional, cell-based
Summary of the method: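 KB-3-1 cells grown in DMEM with 10% fetal calf serum, 2 mM glutamine, penicillin/streptomycin and 10 mM HEPES pH 7.4. Microculture tetrazolium assay: nine serial drug dilutions in triplicate for 96 h (four doubling times). IC50 is the concentration halving optical density relative to untreated controls; mean of at least three separate experiments.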

L1210 [1] = assay: Cell cycle arrest in L1210 cell line by accumulation at S phase after 21 hrs; format: functional, cell-based; details: Mus musculus
Summary of the method: (§1)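 L1210 cells at 5 × 10⁵ cells/mL treated 21 h with various drug concentrations. Then ethanol-fixed (70%), washed, and stained 30 min at 20 °C in PBS with 100 µg/mL RNase and 50 µg/mL propidium iodide. Flow cytometry on 10 000 cells per sample. Highest percentage of S-phase cells reported with the concentration giving it.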

L1210 [2] = assay: Antiproliferative activity against mouse L1210 cell line by MTT assay; format: functional, cell-based
Summary of the method: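 L1210 cells cultured in RPMI 1640 with 10% fetal calf serum, 2 mM glutamine, penicillin/streptomycin and 10 mM HEPES pH 7.4. Exposed to nine serial drug dilutions in triplicate for 48 h (four doubling times), then read by tetrazolium (MTT) assay. IC50 is the concentration cutting optical density by 50% versus untreated controls; mean of at least three independent experiments.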

Nucleic Acid = assay: Alkylation of DNA at 50 uM by gel shift assay; format: nucleic-acid assay
Summary of the method: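 Radiolabeled 117-bp pBS DNA fragment (EcoRI/PvuII cut, 3′-end-labeled at EcoRI site with [³²P]dATP, gel-purified) incubated with drug at 50 µM in 1 mM Na cacodylate pH 7.0, dark, room temperature, 2 h or 24 h. Resolved on native polyacrylamide gel in TBE; bound versus free DNA scored as strong, weak or no alkylation.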

L1210 [3] = assay: Cell cycle arrest in L1210 cell line by accumulation at S phase at 10 uM after 21 hrs; format: functional, Mus musculus; summary of the method: as §1
L1210 [4] = assay: Cell cycle arrest in L1210 cell line by accumulation at S phase at 5 uM after 21 hrs; format: functional, Mus musculus; summary of the method: as §1
L1210 [5] = assay: Cell cycle arrest in L1210 cell line by accumulation at S phase at 2.5 uM after 21 hrs; format: functional, Mus musculus; summary of the method: as §1
MC-38 = assay: Antiproliferative activity against mouse C38 cell line implanted in B6D2F1 mouse at 4 mg/kg, iv; format: functional
L1210 [6] = assay: Cell cycle arrest in L1210 cell line by accumulation at S phase at 0.25 uM after 21 hrs; format: functional, Mus musculus; summary of the method: as §1

IC50 (KB 3-1) [nM] | IC50 (L1210 [2]) [nM] | Activity (Nucleic Acid) | SMILES | Activity (L1210 [1]) | Activity (L1210 [3]) [%] | Activity (L1210 [4]) [%] | Activity (L1210 [5]) [%] | Activity (MC-38) [%] | Activity (L1210 [6]) [%]
6300 | 2000 | inactive | COc1cc2c(c3c1c(=O)c1c4ccccc4ccc1n3C)C(=O)[C@@H](OC(C)=O)C(C)(C)O2 | – | – | – | – | – | –
100 | 500 | Active | COc1cc2c(c3c1c(=O)c1c4ccccc4ccc1n3C)[C@@H](O)[C@@H](OC(=O)N(C)C)C(C)(C)O2 (racemic) | – | 73 | – | – | – | –
200 | 700 | Active | COc1cc2c(c3c1c(=O)c1c4ccccc4ccc1n3C)[C@@H](O)[C@@H](OC(C)=O)C(C)(C)O2 (racemic) | – | – | 76 | – | – | –
300 | 800 | Active | COc1cc2c(c3c1c(=O)c1c4ccccc4ccc1n3C)[C@@H](O)[C@@H](OC(=O)c1ccccc1)C(C)(C)O2 (racemic) | – | – | – | 73 | – | –
200 | 1000 | Active | COc1cc2c(c3c1c(=O)c1c4ccccc4ccc1n3C)[C@@H](O)[C@@H](OC(=O)CC(C)C)C(C)(C)O2 (racemic) | – | – | 73 | – | – | –
100 | 500 | Active | CCC(=O)O[C@@H]1[C@H](O)c2c(cc(OC)c3c(=O)c4c5ccccc5ccc4n(C)c23)OC1(C)C (racemic) | – | – | 69 | – | – | –
32000 | 49000 | inactive | COc1cc2c(c3c1c(=O)c1c4ccccc4ccc1n3C)[C@@H](O)[C@@H](O)C(C)(C)O2 (racemic) | – | – | – | – | – | –
150 | 700 | Active | COc1cc2c(c3c1c(=O)c1c4ccccc4ccc1n3C)[C@@H](OC(C)=O)[C@@H](OC(C)=O)C(C)(C)O2 (racemic) | – | – | 68 | – | > 80 | –
250 | 800 | inactive | C=CCCC(=O)O[C@@H]1[C@H](O)c2c(cc(OC)c3c(=O)c4c5ccccc5ccc4n(C)c23)OC1(C)C (racemic) | – | – | 70 | – | – | –
100 | 700 | Active | C=CCCC(=O)O[C@@H]1[C@H](OC(C)=O)c2c(cc(OC)c3c(=O)c4c5ccccc5ccc4n(C)c23)OC1(C)C (racemic) | – | – | 78 | – | – | –
100 | 800 | Active | COc1cc2c(c3c1c(=O)c1c4ccccc4ccc1n3C)[C@@H](OC(C)=O)[C@@H](OC(=O)CC(C)C)C(C)(C)O2 (racemic) | – | – | 76 | – | – | –

Second part, the compound before the results:

SMILES | IC50 (KB 3-1) [nM] | IC50 (L1210 [2]) [nM] | Activity (Nucleic Acid) | Activity (L1210 [1]) | Activity (L1210 [3]) [%] | Activity (L1210 [4]) [%] | Activity (L1210 [5]) [%] | Activity (MC-38) [%] | Activity (L1210 [6]) [%]
COc1cc2c(c3nc4ccc5ccccc5c4c(O)c13)C(=O)C(O)C(C)(C)O2 (centres undefined) | 2000 | 500 | inactive | inactive | – | – | – | – | –
COc1cc2c(c3nc4ccc5ccccc5c4c(OC)c13)C=CC(C)(C)O2 | 33000 | 28000 | – | – | – | – | – | – | –
CCN(CC)C(=O)O[C@@H]1c2c(cc(OC)c3c(=O)c4c5ccccc5ccc4n(C)c23)OC(C)(C)[C@@H]1OC(=O)N(CC)CC (racemic) | 800 | 900 | Active | – | 43 | – | – | – | –
COc1cc2c(c3nc4ccc5ccccc5c4c(OC)c13)[C@@H](OC(C)=O)[C@@H](OC(C)=O)C(C)(C)O2 (racemic) | 7200 | 8000 | inactive | – | – | – | – | – | –
CCC(=O)O[C@@H]1c2c(cc(OC)c3c(=O)c4c5ccccc5ccc4n(C)c23)OC(C)(C)[C@@H]1OC(=O)CC (racemic) | 100 | 500 | Active | – | – | 70 | – | – | –
COc1cc2c(c3nc4ccc5ccccc5c4c(OC)c13)[C@@H](O)[C@@H](O)C(C)(C)O2 (racemic) | 6300 | 1400 | inactive | – | – | – | – | – | –
COc1cc2c(c3c1c(=O)c1c4ccccc4ccc1n3C)[C@@H](OC(=O)CC(C)C)[C@@H](OC(=O)CC(C)C)C(C)(C)O2 (racemic) | 150 | 700 | Active | – | 60 | – | – | – | –
C=CCCC(=O)O[C@@H]1c2c(cc(OC)c3c(=O)c4c5ccccc5ccc4n(C)c23)OC(C)(C)[C@@H]1OC(=O)CCC=C (racemic) | 130 | 500 | Active | – | 66 | – | – | – | –
COc1cc2c(c3c1c(=O)c1c4ccccc4ccc1n3C)[C@H]1OC(=O)O[C@H]1C(C)(C)O2 (racemic) | 15 | 60 | inactive | – | – | – | – | – | 64
COc1cc2c(c3c1c(=O)c1cc4ccccc4cc1n3C)[C@@H](OC(C)=O)[C@@H](OC(C)=O)C(C)(C)O2 (racemic) | 100 | 700 | Active | – | – | 73 | – | – | –
COc1cc2c(c3c1c(=O)c1ccccc1n3C)C=CC(C)(C)O2 [ACRONINE] | 3700 | 23000 | – | – | – | – | – | – | –
COc1cc2c(c3c1c(=O)c1c4ccccc4ccc1n3C)C=CC(C)(C)O2 [BENZO[A]ACRONYCINE] | 8600 | 2500 | – | inactive | – | – | – | – | –
